Measurements from ChEMBL document CHEMBL3232922, “Discovery and SAR of 6-alkyl-2,4-diaminopyrimidines as histamine H₄ receptor antagonists” (J Med Chem, 2014).

Tests used:
[1] = Oral bioavailability in Sprague-Dawley rat at 50 mg/kg; type: ADME, organism-based; details: in vivo
Cytochrome P450 3A4 = Cytochrome P450 3A4 (Homo sapiens, UniProt P08684); test: Inhibition of CYP3A4 (unknown origin) at 50 to 100 uM; type: ADME
[2] = Volume of distribution at steady state in Sprague-Dawley rat at 2 mg/kg, iv; type: ADME, organism-based; parameters: dose 2 mg/kg, route intravenous; details: Sprague-Dawley, in vivo, read-out: Vdss
[3] = Initial plasma concentration in Balb/c mouse at 2 mg/kg, iv; type: ADME, organism-based; parameters: dose 2 mg/kg, route intravenous
[4] = Clearance in beagle dog at 2 mg/kg, iv; type: ADME, organism-based, Canis lupus familiaris; parameters: dose 2 mg/kg, route intravenous; details: beagle, in vivo
[5] = Ratio of drug level in kidney to plasma in mouse at 5 mg/kg, po administered as single dose […] by LC-MS/MS analysis; type: ADME, organism-based; parameters: dose 5 mg/kg, route oral
[6] = Oral bioavailability in rat at 10 mg/kg; type: ADME, organism-based; details: in vivo
[7] = Oral bioavailability in Balb/c mouse at 5 mg/kg; type: ADME, organism-based; details: in vivo
[8] = Half life in monkey liver microsomes; type: ADME, Macaca mulatta; details: rhesus monkey
[9] = AUC in Balb/c mouse at 5 mg/kg, po; type: ADME, organism-based; parameters: dose 5 mg/kg, route oral; details: plasma
Cytochrome P450 2C9 = Cytochrome P450 2C9 (Homo sapiens, UniProt P11712); test: Inhibition of CYP2C9 (unknown origin) at 50 to 100 uM; type: ADME
[10] = Half life in dog liver microsomes; type: ADME, Canis lupus familiaris
[11] = AUC in Balb/c mouse at 20 mg/kg, po; type: ADME, organism-based; parameters: dose 20 mg/kg, route oral; details: plasma
[12] = Half life in human liver microsomes; type: ADME
Histamine H4 receptor [13] = biological target: Histamine H4 receptor (Homo sapiens, UniProt Q9H3N8); test: Antagonist activity at human histamine H4 receptor expressed in SK-N-MC cells assessed as reduction of histamine-induced inhibition of cAMP-mediated beta-galactosidase reporter gene activity treated 10 mins prior to histamine challenge by microplate reader analysis; type: functional, cell-based; details: read-out: pA2 (converted)
[14] = Volume of distribution at steady state in rat at 2 mg/kg, iv; type: ADME, organism-based; parameters: dose 2 mg/kg, route intravenous; details: in vivo, read-out: Vdss
[15] = Half life in Sprague-Dawley rat at 2 mg/kg, iv; type: ADME, organism-based; parameters: dose 2 mg/kg, route intravenous; details: Sprague-Dawley, in vivo
[16] = Permeability from basolateral to apical side in human Caco cells; type: ADME, cell-based; details: Caco-2, read-out: permeability
[17] = Binding affinity to dog histamine H4 receptor; parameters: species or system Canis lupus familiaris
[18] = Tmax in Sprague-Dawley rat at 10 mg/kg, po; type: ADME, organism-based; parameters: dose 10 mg/kg, route oral; details: in vivo
[19] = biological target: T1, Voltage-gated inwardly rectifying potassium channel KCNH2 (Homo sapiens, UniProt Q12809); test: Inhibition of human ERG channel transfected in HEK293 cells assessed as reduction in delayed rectifier current by patch clamp assay; type: cell-based
Method in brief: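 The delayed rectifier current (IKr) was recorded in hERG-transfected HEK293 cells with the compound at 3 μM.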

[20] = AUC in beagle dog at 10 mg/kg, po; type: ADME, organism-based, Canis lupus familiaris; parameters: dose 10 mg/kg, route oral; details: plasma
[21] = Half life in mouse kidney at 5 mg/kg, po administered as single dose by LC-MS/MS analysis; type: ADME, organism-based; parameters: dose 5 mg/kg, route oral
Method in brief: (§1)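 Mice received one oral dose of 5 mg/kg. Brain, liver and kidneys were surgically removed from three mice per time point for up to 96 h after dosing. Tissue drug levels were measured by LC–MS/MS with a lower limit of quantitation of 1 ng/g. Tmax and t1/2 are reported as means.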

[22] = Oral bioavailability in Balb/c mouse at 20 mg/kg; type: ADME, organism-based; details: in vivo
[23] = AUC in Sprague-Dawley rat at 10 mg/kg, po; type: ADME, organism-based; parameters: dose 10 mg/kg, route oral; details: plasma
[24] = Half life in mouse brain at 5 mg/kg, po administered as single dose by LC-MS/MS analysis; type: ADME, organism-based; parameters: dose 5 mg/kg, route oral; method in brief: as §1
[25] = Tmax in beagle dog at 10 mg/kg, po; type: ADME, organism-based, Canis lupus familiaris; parameters: dose 10 mg/kg, route oral; details: in vivo
[26] = Toxicity in rabbit purkinje fibers; type: tissue-based, Oryctolagus cuniculus, Purkinje fiber; details: ex_vivo
[27] = Fraction unbound in rat plasma; type: ADME, cell-free
[28] = biological target: T1, Voltage-gated inwardly rectifying potassium channel KCNH2; test: Inhibition of human ERG channel transfected in HEK293 cells assessed as K+ current at up to 10 uM by patch clamp assay; type: cell-based
[29] = Ratio of drug level in brain to plasma in mouse at 5 mg/kg, po administered as single dose […] by LC-MS/MS analysis; type: ADME, organism-based; parameters: dose 5 mg/kg, route oral; details: brain and plasma
Histamine H4 receptor [30] = biological target: T2, Histamine H4 receptor (Mus musculus, UniProt Q91ZY2); test: Antagonist activity at mouse histamine H4 receptor expressed in SK-N-MC cells assessed as reduction of histamine-induced inhibition of cAMP-mediated beta-galactosidase reporter gene activity treated 10 mins prior to histamine challenge by microplate reader analysis; type: functional, cell-based; details: read-out: pA2 (converted)
T2 sequence (Q91ZY2 whole entry): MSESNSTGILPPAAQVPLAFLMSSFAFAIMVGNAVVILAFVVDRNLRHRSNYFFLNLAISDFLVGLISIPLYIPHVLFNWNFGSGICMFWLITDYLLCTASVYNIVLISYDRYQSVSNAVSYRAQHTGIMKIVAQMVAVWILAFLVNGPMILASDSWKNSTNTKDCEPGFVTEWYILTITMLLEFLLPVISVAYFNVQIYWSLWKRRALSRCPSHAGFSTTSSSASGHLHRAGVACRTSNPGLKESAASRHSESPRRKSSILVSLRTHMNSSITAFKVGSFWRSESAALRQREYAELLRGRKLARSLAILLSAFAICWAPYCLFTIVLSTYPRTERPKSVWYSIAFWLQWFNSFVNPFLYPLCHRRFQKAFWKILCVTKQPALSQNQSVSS

[31] = AUC in beagle dog at 2 mg/kg, iv; type: ADME, organism-based, Canis lupus familiaris, Plasma; parameters: dose 2 mg/kg, route intravenous; details: beagle, plasma
[32] = Oral bioavailability in Sprague-Dawley rat at 500 mg/kg; type: ADME, organism-based; details: in vivo
[33] = Clearance in Sprague-Dawley rat at 2 mg/kg, iv; type: ADME, organism-based; parameters: dose 2 mg/kg, route intravenous; details: Sprague-Dawley, in vivo
Cytochrome P450 1A2 = biological target: T3, Cytochrome P450 1A2 (Homo sapiens, UniProt P05177); test: Inhibition of CYP1A2 (unknown origin) at 50 to 100 uM; type: ADME
T3 sequence (P05177 whole entry): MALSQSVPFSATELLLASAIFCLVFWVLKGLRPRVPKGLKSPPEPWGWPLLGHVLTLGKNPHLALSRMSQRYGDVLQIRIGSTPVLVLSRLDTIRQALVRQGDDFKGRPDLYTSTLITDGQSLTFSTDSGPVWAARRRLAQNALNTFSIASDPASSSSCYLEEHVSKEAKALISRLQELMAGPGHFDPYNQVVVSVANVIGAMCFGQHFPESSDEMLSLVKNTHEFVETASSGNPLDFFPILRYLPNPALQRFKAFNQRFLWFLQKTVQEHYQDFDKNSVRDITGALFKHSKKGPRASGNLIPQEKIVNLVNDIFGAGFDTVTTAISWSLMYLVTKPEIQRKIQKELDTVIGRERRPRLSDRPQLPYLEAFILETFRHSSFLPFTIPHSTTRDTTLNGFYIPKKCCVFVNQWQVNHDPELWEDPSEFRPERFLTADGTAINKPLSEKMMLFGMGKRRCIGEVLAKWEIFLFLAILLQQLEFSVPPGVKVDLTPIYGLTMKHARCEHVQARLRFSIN

[34] = Permeability from apical to basolateral side in human Caco cells; type: ADME, cell-based; details: Caco-2, read-out: permeability
[35] = Half life in Sprague-Dawley rat at 10 mg/kg, po; type: ADME, organism-based; parameters: dose 10 mg/kg, route oral; details: in vivo
[36] = Clearance in rat at 2 mg/kg, iv; type: ADME, organism-based; parameters: dose 2 mg/kg, route intravenous; details: in vivo
[37] = Clearance in Balb/c mouse at 2 mg/kg, iv; type: ADME, organism-based; parameters: dose 2 mg/kg, route intravenous; details: in vivo

T1 sequence (Q12809 whole entry): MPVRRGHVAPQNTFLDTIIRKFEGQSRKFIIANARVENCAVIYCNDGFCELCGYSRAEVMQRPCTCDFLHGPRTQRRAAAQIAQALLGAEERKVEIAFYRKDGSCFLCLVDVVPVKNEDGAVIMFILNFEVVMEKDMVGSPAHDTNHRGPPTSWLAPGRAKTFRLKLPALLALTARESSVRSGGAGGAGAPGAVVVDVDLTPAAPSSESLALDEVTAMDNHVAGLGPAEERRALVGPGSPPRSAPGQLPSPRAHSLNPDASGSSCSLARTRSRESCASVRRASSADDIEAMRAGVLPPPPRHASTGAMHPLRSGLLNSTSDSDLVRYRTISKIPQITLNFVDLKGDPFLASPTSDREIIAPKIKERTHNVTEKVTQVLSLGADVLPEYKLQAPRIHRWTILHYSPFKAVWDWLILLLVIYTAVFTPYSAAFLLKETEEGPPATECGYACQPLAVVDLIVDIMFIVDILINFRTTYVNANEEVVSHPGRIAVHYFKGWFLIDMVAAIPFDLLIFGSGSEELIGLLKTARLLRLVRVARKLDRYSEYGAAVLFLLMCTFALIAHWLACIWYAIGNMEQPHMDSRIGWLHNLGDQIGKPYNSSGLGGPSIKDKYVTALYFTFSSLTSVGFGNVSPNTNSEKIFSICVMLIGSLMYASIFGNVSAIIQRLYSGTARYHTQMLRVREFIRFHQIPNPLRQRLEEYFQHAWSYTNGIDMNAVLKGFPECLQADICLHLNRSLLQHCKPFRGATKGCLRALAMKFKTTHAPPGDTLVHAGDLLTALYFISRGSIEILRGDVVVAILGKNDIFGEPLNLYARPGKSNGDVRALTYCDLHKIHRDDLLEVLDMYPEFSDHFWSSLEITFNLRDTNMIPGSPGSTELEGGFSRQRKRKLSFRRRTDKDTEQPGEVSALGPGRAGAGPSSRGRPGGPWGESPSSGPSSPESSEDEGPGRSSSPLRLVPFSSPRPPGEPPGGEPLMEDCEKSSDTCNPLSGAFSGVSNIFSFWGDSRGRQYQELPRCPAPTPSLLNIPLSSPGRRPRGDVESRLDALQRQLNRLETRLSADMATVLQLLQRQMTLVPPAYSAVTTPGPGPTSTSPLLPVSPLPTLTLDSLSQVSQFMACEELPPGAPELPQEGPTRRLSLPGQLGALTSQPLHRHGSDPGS
Cytochrome P450 2C9, sequence (P11712 whole entry): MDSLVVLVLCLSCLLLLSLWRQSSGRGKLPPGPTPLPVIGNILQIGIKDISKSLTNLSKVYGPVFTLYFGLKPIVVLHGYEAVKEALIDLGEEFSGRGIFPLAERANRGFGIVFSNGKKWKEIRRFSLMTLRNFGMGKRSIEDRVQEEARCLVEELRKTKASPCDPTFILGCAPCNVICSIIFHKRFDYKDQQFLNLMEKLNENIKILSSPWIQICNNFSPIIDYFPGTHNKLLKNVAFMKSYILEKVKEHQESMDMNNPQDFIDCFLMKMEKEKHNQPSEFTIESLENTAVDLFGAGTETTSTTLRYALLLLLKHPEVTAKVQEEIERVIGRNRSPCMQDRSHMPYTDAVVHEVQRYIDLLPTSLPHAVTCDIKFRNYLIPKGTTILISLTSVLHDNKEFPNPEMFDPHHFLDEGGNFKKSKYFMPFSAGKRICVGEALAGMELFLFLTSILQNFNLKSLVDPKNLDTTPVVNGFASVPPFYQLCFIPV
Cytochrome P450 3A4, sequence (P08684 whole entry): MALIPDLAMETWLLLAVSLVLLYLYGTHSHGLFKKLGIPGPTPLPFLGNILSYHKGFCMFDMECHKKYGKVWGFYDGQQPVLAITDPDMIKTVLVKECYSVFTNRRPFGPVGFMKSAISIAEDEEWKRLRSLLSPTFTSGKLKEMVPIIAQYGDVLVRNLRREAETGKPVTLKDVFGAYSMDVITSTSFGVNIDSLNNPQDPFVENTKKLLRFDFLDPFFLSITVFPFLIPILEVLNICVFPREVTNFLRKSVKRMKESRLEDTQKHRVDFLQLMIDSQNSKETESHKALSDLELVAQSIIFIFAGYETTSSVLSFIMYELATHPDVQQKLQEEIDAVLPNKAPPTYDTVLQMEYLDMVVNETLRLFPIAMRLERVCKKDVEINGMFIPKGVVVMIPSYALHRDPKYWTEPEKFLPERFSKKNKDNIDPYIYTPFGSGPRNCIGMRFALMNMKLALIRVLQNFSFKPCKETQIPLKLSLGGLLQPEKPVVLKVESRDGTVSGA

bioavailability [1]: 38%
inhibition (INH) (Cytochrome P450 3A4): Not Active
Vd [2]: 19.9 L/kg
C0 [3]: 1020 nM
clearance [4]: 23.3 mL/min/kg
Kp [5]: 23.2
bioavailability [6]: 36%
bioavailability [7]: 84%
half-life [8]: > 2 h
AUC [9]: 9.69 µM·h
inhibition (INH) (Cytochrome P450 2C9): Not Active
half-life [10]: > 2 h
AUC [11]: 24.6 µM·h
half-life [12]: > 2 h
Kb (Histamine H4 receptor [13]): 12.6 nM
Vd [14]: 19.9 L/kg
half-life [15]: 2.1 h
Papp B→A [16]: 22 ×10⁻⁶ cm/s
Ki [17]: ≥ 10000 nM
Tmax [18]: 2 h
AUC [20]: 31.6 µM·h
half-life [21]: 20.5 h
bioavailability [22]: 75%
AUC [23]: 2.43 µM·h
half-life [24]: 42.5 h
Tmax [25]: 0.8 h
fraction unbound [27]: 0.83
Kp [29]: 22.7
Kb (Histamine H4 receptor [30]): 5.01 nM
AUC [31]: 6.7 µM·h
bioavailability [32]: 53%
clearance [33]: 91.7 mL/min/kg
inhibition (INH) (Cytochrome P450 1A2): Not Active
Papp A→B [34]: 23 ×10⁻⁶ cm/s
half-life [35]: 5.7 h
clearance [36]: 36.7 mL/min/kg
clearance [37]: 40 mL/min/kg
SMILES: CC(C)c1cc(N2CC[C@@H](N)C2)nc(N)n1 [JNJ-39758979]
INH [19]: > 10 µM
Activity [26]: Non-toxic
inhibition (INH) [28]: Not Active
